Columns and labels:
Assay type in all cases: biochemical
DPP-IV [1] = biological target: T1, DPP-IV (Homo sapiens, UniProt P27487); assay: Inhibitory kinetics study
In short: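 Test compound was tested separately at 0.25 and 0.5 mg/mL, each against Gly-Pro-AMC at various concentrations (0–60 μM). Inhibition pattern was assigned from Lineweaver-Burk plots. Ki was obtained from a double-reciprocal plot of initial […] against substrate. Values are mean ± SD, n = 6.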

DPP-IV [2] = biological target: T1, DPP-IV; assay: In vitro inhibitory activity against DPP-IV
α-glucosidase = α-glucosidase (Saccharomyces cerevisiae, UniProt P07265); assay: In vitro inhibitory activity against α-glucosidase
human α-amylase (HPA) = biological target: T2, human α-amylase (HPA) (Homo sapiens, UniProt P04746); assay: In vitro inhibitory activity against α-amylase; conditions: α-amylase IC50 (μM)±SD, starch substrate; mean ± SD, n = 6
T2 sequence (P04746 16-511): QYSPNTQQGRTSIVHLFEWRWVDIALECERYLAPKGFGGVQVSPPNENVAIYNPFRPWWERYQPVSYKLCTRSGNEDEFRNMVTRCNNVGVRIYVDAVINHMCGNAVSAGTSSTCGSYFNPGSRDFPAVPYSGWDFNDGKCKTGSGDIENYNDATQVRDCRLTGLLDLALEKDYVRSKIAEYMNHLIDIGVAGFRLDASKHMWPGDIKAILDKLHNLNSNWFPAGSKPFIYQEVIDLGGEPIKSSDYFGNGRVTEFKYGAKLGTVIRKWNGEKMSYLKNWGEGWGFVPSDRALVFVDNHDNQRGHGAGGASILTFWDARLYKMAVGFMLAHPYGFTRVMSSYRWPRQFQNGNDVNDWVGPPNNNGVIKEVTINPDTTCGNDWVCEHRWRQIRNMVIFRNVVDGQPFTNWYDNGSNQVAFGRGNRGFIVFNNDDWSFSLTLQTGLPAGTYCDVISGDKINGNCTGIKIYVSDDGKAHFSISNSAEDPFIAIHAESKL

T1 sequence (P27487 whole entry): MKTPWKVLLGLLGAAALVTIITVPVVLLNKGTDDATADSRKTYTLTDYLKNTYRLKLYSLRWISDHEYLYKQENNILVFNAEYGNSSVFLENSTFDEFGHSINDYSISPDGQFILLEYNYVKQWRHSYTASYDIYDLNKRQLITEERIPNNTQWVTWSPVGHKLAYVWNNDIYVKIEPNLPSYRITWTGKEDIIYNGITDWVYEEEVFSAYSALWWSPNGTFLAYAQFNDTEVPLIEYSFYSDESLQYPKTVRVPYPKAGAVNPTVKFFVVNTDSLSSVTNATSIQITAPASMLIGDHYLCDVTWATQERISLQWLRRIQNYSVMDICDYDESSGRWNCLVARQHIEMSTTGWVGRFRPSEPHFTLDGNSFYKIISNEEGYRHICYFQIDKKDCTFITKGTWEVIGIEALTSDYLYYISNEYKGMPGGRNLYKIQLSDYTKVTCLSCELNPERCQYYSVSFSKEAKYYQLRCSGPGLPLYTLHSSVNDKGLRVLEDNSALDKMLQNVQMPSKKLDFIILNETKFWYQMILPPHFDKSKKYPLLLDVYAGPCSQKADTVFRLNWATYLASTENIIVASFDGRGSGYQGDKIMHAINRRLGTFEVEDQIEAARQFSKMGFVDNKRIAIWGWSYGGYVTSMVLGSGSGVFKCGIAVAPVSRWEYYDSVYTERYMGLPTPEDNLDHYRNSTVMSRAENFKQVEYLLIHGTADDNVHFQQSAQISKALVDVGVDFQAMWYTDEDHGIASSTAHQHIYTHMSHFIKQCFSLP
Sequence of α-glucosidase (P07265 whole entry): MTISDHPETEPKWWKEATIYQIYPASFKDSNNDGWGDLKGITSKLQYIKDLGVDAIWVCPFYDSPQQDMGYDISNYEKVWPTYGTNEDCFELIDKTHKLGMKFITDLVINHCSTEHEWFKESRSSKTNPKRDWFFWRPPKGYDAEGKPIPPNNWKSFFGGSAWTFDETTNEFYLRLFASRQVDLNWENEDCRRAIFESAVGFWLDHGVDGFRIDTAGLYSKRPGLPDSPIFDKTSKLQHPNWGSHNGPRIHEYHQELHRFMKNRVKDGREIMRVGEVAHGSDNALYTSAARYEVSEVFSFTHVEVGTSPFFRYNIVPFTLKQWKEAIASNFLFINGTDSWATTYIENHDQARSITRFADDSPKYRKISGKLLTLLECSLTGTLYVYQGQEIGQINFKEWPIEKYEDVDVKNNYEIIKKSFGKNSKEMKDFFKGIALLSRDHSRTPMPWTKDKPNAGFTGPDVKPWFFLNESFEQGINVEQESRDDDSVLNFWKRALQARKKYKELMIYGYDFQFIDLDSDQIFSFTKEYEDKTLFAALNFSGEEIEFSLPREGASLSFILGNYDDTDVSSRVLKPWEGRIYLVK

| Ki (DPP-IV [1]) [µM] | IC50 (DPP-IV [2]) [µM] | IC50 (α-glucosidase) [µM] | IC50 (human α-amylase (HPA)) [µM] | Structure (SMILES) |
| --- | --- | --- | --- | --- |
| 15 | 5.638 ± 0.0016 | 47.9 ± 5.21 | – | Oc1ccc(/C=C/c2cc(O)cc(O)c2)cc1 [Resveratrol] |
| 12.3 | 6.691 ± 0.004 | 45.9 ± 3.78 | 31.3 ± 0.556 | O=C1c2c(O)cc(O)cc2OC(c2ccc(O)c(O)c2)C1O (stereo not shown) [Taxifolin] |
